One may read the IC50 as the concentration that inhibits the measured activity by half. Usually ED50 stands for the dose at which the effect has come halfway, by size or by number of responders. By inhibition is commonly meant the drop in the measured response relative to a control, in per cent. The term inhibition in vivo denotes the drop in the measured response relative to a control, in per cent.

Test [1] in a line: Inhibition of CRAC channel-mediated calcium influx in human Jurkat cells. In kind it is cell-based. A digest of the protocol: (§1)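 Jurkat cells (2 × 10⁶ cells/ml) loaded with 1 µM Fura-2/AM for 45 min at room temperature in HEPES buffer pH 7.4 (NaCl 137, KCl 5.8, MgCl₂ 1, CaCl₂ 2.5, glucose 5, HEPES 10 mM), then washed. Thapsigargin-induced Ca²⁺ influx read by 340/380 nm excitation, 500 nm emission, with cell-free compound fluorescence subtracted. IC50 taken from percent inhibition.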

The subject of test [2] is Jurkat. Put plainly: Selectivity ratio of IC50 for VOC channel in […] PC12-h5 cells over IC50 for CRAC channel in human Jurkat cells.
The nature of test [3]: Inhibition of VOC channel-mediated calcium influx in […] PC12-h5 cells. It counts as cell-based. To be noted: Rattus norvegicus, PC-12. In short, it runs like this:
(§2)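 PC12-h5 cells (1 × 10⁶ cells/ml) loaded with 1 µM Fura-2/AM for 45 min at room temperature in HEPES buffer pH 7.4, then washed. Depolarized with 50 mM KCl for 20 min. Intracellular Ca²⁺ measured at the 20 min endpoint from the 340/380 nm excitation ratio (500 nm emission), with compound autofluorescence subtracted.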

The subject of another test is Rattus norvegicus. Put plainly: Inhibition of ovalbumin-induced airway eosinophilia in BN rat po dosed 1 hr before antigen challenge assessed as number of eosinophils in bronchoalveolar levage fluid after 24 hrs. The settings on record: Lung. It counts as functional. A digest of the protocol:
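Sensitized rats were challenged 3 weeks later with aerosolized 1% (w/v) ovalbumin for 15 min. Compound given orally 1 h before exposure. BAL performed 24 h after challenge. Total white cells counted with a blood cell counter. Eosinophils identified morphologically on smears and eosinophil number per animal calculated. ED50 derived.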

A further test relates to PC-12. In words: Inhibition of VOC channel-mediated calcium influx in […] PC12-h5 cells at 10 uM. In kind it is cell-based. To be noted: Rattus norvegicus. In short, it runs like this:
as §2

Test [4] deals with Mus musculus. Put plainly: Inhibition of trinitrochlorobenzene-induced contact hypersensitivity in 1 hr before pretreated CD1 mouse assessed as ear swelling at 30 mg/kg, po. In kind it is functional. A digest of the protocol:
(§3)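 Mice challenged with TNCB on both sides of the ear pinna. Compound given orally 1 h before TNCB exposure, with 0.5% MC vehicle given orally to control animals. Ear thickness measured by dial gauge 24 h after challenge and swelling calculated from the pre-exposure value.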

The subject of test [5] is Jurkat. Put plainly: Inhibition of PHA-induced IL2 production in human Jurkat T lymphocytes. In kind it is functional, cell-based. In short, it runs like this: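 Jurkat T cells (5 × 10⁶ cells/ml) stimulated with PHA (20 µg/ml) for 20 h. IL-2 in the supernatant quantified by human IL-2 ELISA.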
Test [6] relates to Jurkat. Put plainly: Inhibition of CRAC channel-mediated calcium influx in human Jurkat cells at 10 uM. In kind it is cell-based. A digest of the protocol:
as §1

The test system of test [7] is Mus musculus. Put plainly: Inhibition of trinitrochlorobenzene-induced contact hypersensitivity in 1 hr before orally pretreated CD1 mouse assessed as ear swelling. In kind it is functional. To be noted: CD1, po. A digest of the protocol: as §3

As for `Cc1ccncc1C(=O)Nc1ccc(-n2nc(C(F)(F)F)cc2C(F)(F)F)cc1`, the IC50 worked out at 290 nM in test [1] and 6300 nM in test [3]. Besides, in the test with Jurkat [2], the Ratio IC50 was 20.
Regarding `Nc1cncc(C(=O)Nc2ccc(-n3nc(C(F)(F)F)cc3C(F)(F)F)cc2)c1`, the IC50 in test [1] stood at 270 nM; in the test on Jurkat [5], 160 nM. The ED50 with Rattus norvegicus was 4.4 mg/kg. The inhibition in the test on PC-12 was determined as 14%. In the test on Jurkat [2], the Ratio IC50 is above 37. In addition, the inhibition in vivo at 30 mg/kg in the test on Mus musculus [4] came out at 59%.
With `O=C(Nc1ccc(-n2nc(C(F)(F)F)cc2C(F)(F)F)cc1)c1cccnc1`, the results for the IC50 (in test [1]; with Jurkat [5]) were 250 nM and 93 nM, respectively. In the test with PC-12, the inhibition is 30%. Moreover, the Ratio IC50 with Jurkat [2] was above 40. For the same compound, the inhibition in vivo at 30 mg/kg in the test with Mus musculus [4] turned out to be 62%.
Consider `O=C(Nc1ccc(-n2nc(C(F)(F)F)cc2C(F)(F)F)cc1)c1cccnc1O`, for which, in test [1], the IC50 stood at 3300 nM.
Take `O=C(Nc1ccc(-n2nc(C(F)(F)F)cc2C(F)(F)F)cc1)c1cnccc1C(F)(F)F`: the IC50 was 430 nM in test [1] and 2000 nM in test [3]. Moreover, the Ratio IC50 in the test on Jurkat [2] was found to be 5.
With `Cc1nnsc1C(=O)Nc1ccc(-n2ccc(C(F)(F)F)n2)cc1`, the inhibition in the test on Jurkat [6] amounted to 40%.
For `Cc1nnsc1C(=O)Nc1ccc(-n2nc(C(F)(F)F)cc2C#N)cc1`, in [1], the IC50 is 220 nM. In the test with PC-12, the inhibition stood at 45%. In addition, in the test with Jurkat [2], the Ratio IC50 was above 45.
In the case of `Cc1ccc(C(=O)Nc2ccc(-n3nc(C(F)(F)F)cc3C(F)(F)F)cc2)cn1`, the IC50 in test [1] stood at 220 nM; with Jurkat [5], 94 nM. For the same compound, the inhibition with PC-12 worked out at 27%. The Ratio IC50 with Jurkat [2] was above 45. Moreover, in the test with Mus musculus [4], the inhibition in vivo at 30 mg/kg amounted to 46%.
`O=C(Nc1ccc(-n2nc(C(F)(F)F)cc2C(F)(F)F)cc1)c1cnccc1O`: in the test on Jurkat [6], the inhibition was found to be 21%.
`Cc1nnsc1C(=O)Nc1ccc(-n2nc(C(F)(F)F)cc2Cl)cc1`: the IC50 is 82 nM in test [1], 15 nM with Jurkat [5] and 2900 nM in test [3]. Besides, the Ratio IC50 in the test with Jurkat [2] was 35. Moreover, in the test on Mus musculus [4], the inhibition in vivo at 30 mg/kg came to 42%.
Regarding `O=C(Nc1ccc(-n2nc(C(F)(F)F)cc2C(F)(F)F)cc1)c1cncc(F)c1`, the results for the IC50 (in test [1]; in the test on Jurkat [5]) were 77 nM and 18 nM, respectively. The inhibition with PC-12 came to 27%. The Ratio IC50 in the test with Jurkat [2] was above 130. In the test with Mus musculus [4], the inhibition in vivo at 30 mg/kg is 44%.
Take `O=C(Nc1ccc(-n2nc(C(F)(F)F)cc2C(F)(F)F)cc1)c1c[nH]cn1`: in the test on Jurkat [6], the inhibition was 29%.
Consider `O=C(Nc1ccc(-n2nc(C(F)(F)F)cc2C(F)(F)F)cc1)c1ccncc1`, for which the IC50 in test [1] was 240 nM; in the test with Jurkat [5], 16 nM; in [3], 10000 nM. The Ratio IC50 with Jurkat [2] turned out to be 42. Besides, the inhibition in vivo at 30 mg/kg with Mus musculus [4] turned out to be 25%.
`COc1ncccc1C(=O)Nc1ccc(-n2nc(C(F)(F)F)cc2C(F)(F)F)cc1`: the values for the IC50 in test [1] and in [3] were 120 nM and 2900 nM, respectively. Moreover, the Ratio IC50 in the test with Jurkat [2] worked out at 24.
As to `O=C(Nc1ccc(-n2nc(C(F)(F)F)cc2C(F)(F)F)cc1)c1ccccn1`, the inhibition in the test on Jurkat [6] stood at 14%.
On to `O=C(Nc1ccc(-n2nc(C(F)(F)F)cc2C(F)(F)F)cc1)c1nccs1`, for which, in test [1], the IC50 was determined as 460 nM. Moreover, in the test on PC-12, the inhibition stood at 37%. For the same compound, the Ratio IC50 in the test with Jurkat [2] is above 22.
For `Cc1cncc(C(=O)Nc2ccc(-n3nc(C(F)(F)F)cc3C(F)(F)F)cc2)c1`, the IC50 in test [1] was 210 nM; in test [3], 3100 nM. In addition, in the test with Jurkat [2], the Ratio IC50 was 15.
Consider `Cc1nnsc1C(=O)Nc1ccc(-n2nc(C(F)(F)F)cc2C)cc1`, for which the IC50 in test [1] was 220 nM; in the test on Jurkat [5], 18 nM. Also, the inhibition in the test with PC-12 came out at 46%. For the same compound, the Ratio IC50 with Jurkat [2] is above 45. The inhibition in vivo at 30 mg/kg in the test on Mus musculus [4] amounted to 24%.
For the compound `Cc1cc(C)c(C(=O)Nc2ccc(-n3nc(C(F)(F)F)cc3C(F)(F)F)cc2)cn1`, the IC50 came out at 290 nM in [1] and 33 nM with Jurkat [5]. Further, the median effective dose (ED50) in the test on Rattus norvegicus was determined as 1.3 mg/kg. Besides, the inhibition with PC-12 turned out to be 41%. The Ratio IC50 with Jurkat [2] is above 34. In addition, the inhibition in vivo at 30 mg/kg in the test on Mus musculus [4] was determined as 64%.
For `O=C(Nc1ccc(-n2nc(C(F)(F)F)cc2C(F)(F)F)cc1)c1cccnc1Cl`, the half-maximal inhibitory concentration (IC50) in [1] came out at 240 nM; in test [3] it was 4500 nM. In addition, the Ratio IC50 in the test with Jurkat [2] is 19.
Regarding `Cc1nnsc1C(=O)Nc1ccc(-n2nc(C(F)(F)F)cc2C(F)(F)F)cc1`, the values for the concentration for half-maximal inhibition (IC50) (in test [1]; in the test with Jurkat [5]; in test [3]) were 150 nM, 17 nM and 4700 nM, respectively. Also, the ED50 came out at 2.4 mg/kg in the test on Rattus norvegicus and 1.1 mg/kg in the test with Mus musculus [7]. In addition, the Ratio IC50 in the test with Jurkat [2] is 31. Besides, in the test on Mus musculus [4], the inhibition in vivo at 30 mg/kg was 100%.
Take `Cc1nnsc1C(=O)Nc1ccc(-n2nc(C(F)(F)F)cc2Br)cc1`: the IC50 was found to be 92 nM in test [1], 5.9 nM in the test with Jurkat [5] and 2600 nM in test [3]. Moreover, the Ratio IC50 in the test on Jurkat [2] was 28. Further, the inhibition in vivo at 30 mg/kg with Mus musculus [4] turned out to be 8.3%.
As for `COc1ccncc1C(=O)Nc1ccc(-n2nc(C(F)(F)F)cc2C(F)(F)F)cc1`, the IC50 in test [1] was 230 nM; in test [3] it was 4800 nM. Further, the Ratio IC50 in the test on Jurkat [2] was 21.
On the same counts, the results for `O=C(Nc1ccc(-n2nc(C(F)(F)F)cc2C(F)(F)F)cc1)c1cncs1` are 960 nM, 10000 nM and 10.
Consider `Cc1ccnc(C)c1C(=O)Nc1ccc(-n2nc(C(F)(F)F)cc2C(F)(F)F)cc1`, for which, in [1], the IC50 came out at 1600 nM.
With `O=C(Nc1ccc(-n2nc(C(F)(F)F)cc2C(F)(F)F)cc1)c1cncc(Cl)c1`, the IC50 in test [1] was 110 nM; with Jurkat [5] it was 34 nM. The inhibition in the test with PC-12 turned out to be 31%. Also, the Ratio IC50 with Jurkat [2] was above 91. The inhibition in vivo at 30 mg/kg in the test with Mus musculus [4] was 42%.
Turning to `Nc1ccncc1C(=O)Nc1ccc(-n2nc(C(F)(F)F)cc2C(F)(F)F)cc1`, the IC50 in [1] was 780 nM; in test [3], 2400 nM. Also, the Ratio IC50 with Jurkat [2] was 3.1.
For `Cc1nnsc1C(=O)Nc1ccc(-n2nc(C(F)(F)F)c3c2CCC3)cc1`, the results for the IC50 in test [1] and in test [3] were 400 nM and 3500 nM, respectively. Moreover, the Ratio IC50 with Jurkat [2] was determined as 8.8.
For `O=C(Nc1ccc(-n2nc(C(F)(F)F)cc2C(F)(F)F)cc1)c1cnccc1Cl`, the IC50 in test [1] came out at 160 nM; in the test on Jurkat [5], 18 nM; in [3], 5100 nM. For the same compound, in the test on Jurkat [2], the Ratio IC50 turned out to be 32. Moreover, the inhibition in vivo at 30 mg/kg in the test with Mus musculus [4] was -18%.
Regarding `O=C(Nc1ccc(-n2nc(C(F)(F)F)cc2C(F)(F)F)cc1)c1cncc(Br)c1`, the IC50 in test [1] was 150 nM; in the test with Jurkat [5], 24 nM. The inhibition in the test on PC-12 was determined as 29%. The Ratio IC50 in the test with Jurkat [2] is above 67. Moreover, the inhibition in vivo at 30 mg/kg with Mus musculus [4] is 17%.
For the compound `Cc1ccc(-c2cc(C(F)(F)F)nn2-c2ccc(NC(=O)c3snnc3C)cc2)cc1`, the IC50 in test [1] is 720 nM; in [3], 2500 nM. Moreover, the Ratio IC50 in the test on Jurkat [2] was 3.5.

(Values after ChEMBL document CHEMBL1142507, “Novel potent and selective Ca2+ release-activated Ca2+ (CRAC) channel inhibitors. Part 3: synthesis and CRAC channel inhibitory activity of 4'-[(trifluoromethyl)pyrazol-1-yl]carboxanilides” (Bioorg Med Chem, 2008).)
